# From article PMC5771863 (Anesthesiology, 2018)
# Experiments:
# Assay type in all cases: cell-based
# [1] = target: α1β3E298Cγ2L GABAA receptors (Homo sapiens, UniProt P14867+P28472, E323C); assay: Functional effect of pCMBS exposure
# [2] = target: T1, α1β3F301Cγ2L GABAA receptors (Homo sapiens, UniProt P14867+P28472, F326C); assay: Functional effect of pCMBS exposure
# [3] = target: T2, α1β3L297Cγ2L GABAA receptors (Homo sapiens, UniProt P14867+P28472, L322C); assay: Functional effect of pCMBS exposure
# [4] = target: T3, α1β3V290Cγ2L GABAA receptors (Homo sapiens, UniProt P14867+P28472, V315C); assay: Functional effect of pCMBS exposure
# [5] = target: α1β3M286Cγ2L GABAA receptors (Homo sapiens, UniProt P14867+P28472, M311C); assay: Functional effect of pCMBS exposure
# [6] = target: α1β3F289Cγ2L GABAA receptors (Homo sapiens, UniProt P14867+P28472, F314C); assay: Functional effect of pCMBS exposure
# [7] = target: T4, α1β3F293Cγ2L GABAA receptors (Homo sapiens, UniProt P14867+P28472, F318C); assay: Functional effect of pCMBS exposure
# [8] = target: α1β3T266Cγ2L GABAA receptors (Homo sapiens, UniProt P14867+P28472, T291C); assay: Functional effect of pCMBS exposure
# [9] = target: α1β3γ2L GABAA receptors (wild-type) (Homo sapiens, UniProt P14867+P28472); assay: Functional effect of pCMBS exposure
# [10] = target: α1β3G287Cγ2L GABAA receptors (Homo sapiens, UniProt P14867+P28472, G312C); assay: Functional effect of pCMBS exposure
# [11] = target: α1β3T262Cγ2L GABAA receptors (Homo sapiens, UniProt P14867+P28472, T287C); assay: Functional effect of pCMBS exposure
# [12] = target: α1β3M283Cγ2L GABAA receptors (Homo sapiens, UniProt P14867+P28472, M308C); assay: Functional effect of pCMBS exposure
# [13] = target: T3, α1β3V290Cγ2L GABAA receptors
# [14] = target: T4, α1β3F293Cγ2L GABAA receptors; conditions: control modification conditions
# [15] = target: β3 subunits with Y284C mutations co-expressed with α1 and γ2L (Homo sapiens, UniProt P14867+P28472, Y309C); assay: GABA-activated currents, two-electrode voltage clamp in Xenopus oocytes; conditions: β3Y284C co-expressed with α1 and γ2L in Xenopus oocytes
# Method in brief: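 Human α1 and γ2L were co-expressed with mutant β3 from mRNA (1:1:5, ~50 ng per oocyte) over 48 to 72 hours at 17 °C in ND96. […] A current of ≥ 0.5 μA was required for further experiments.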
# [16] = target: T2, α1β3L297Cγ2L GABAA receptors; assay: Substituted cysteine modification-protection; conditions: pCMBS + maximal GABA
# [17] = target: wild-type α1β3γ2L GABAA receptors (Homo sapiens, UniProt P14867+P28472); conditions: […] ETO, 5 μM PRO, […] ALX (2 x EC50 tadpole LoRR)
# [18] = target: T4, α1β3F293Cγ2L GABAA receptors; assay: Substituted cysteine modification-protection; conditions: pCMBS + maximal GABA, initial concentrations, 10 μM ALX
# [19] = target: α1T237Cβ3γ2L GABAA receptors (Homo sapiens, UniProt P14867+P28472, T264C); assay: Substituted cysteine modification-protection; conditions: 10 μM ALX, 10 μM ETO
# [20] = target: T1, α1β3F301Cγ2L GABAA receptors; assay: Substituted cysteine modification-protection; conditions: pCMBS + maximal GABA, 10 to 20 μM ALX, 10 to 20 μM ETO
# [21] = target: GABAA receptors with α1Q242C mutation (Homo sapiens, UniProt P14867+P28472, Q269C); assay: Receptor sensitivity to anesthetics; conditions: authors' unpublished data
# [22] = low concentrations of anesthetics
# T2 sequence (P14867 28-456): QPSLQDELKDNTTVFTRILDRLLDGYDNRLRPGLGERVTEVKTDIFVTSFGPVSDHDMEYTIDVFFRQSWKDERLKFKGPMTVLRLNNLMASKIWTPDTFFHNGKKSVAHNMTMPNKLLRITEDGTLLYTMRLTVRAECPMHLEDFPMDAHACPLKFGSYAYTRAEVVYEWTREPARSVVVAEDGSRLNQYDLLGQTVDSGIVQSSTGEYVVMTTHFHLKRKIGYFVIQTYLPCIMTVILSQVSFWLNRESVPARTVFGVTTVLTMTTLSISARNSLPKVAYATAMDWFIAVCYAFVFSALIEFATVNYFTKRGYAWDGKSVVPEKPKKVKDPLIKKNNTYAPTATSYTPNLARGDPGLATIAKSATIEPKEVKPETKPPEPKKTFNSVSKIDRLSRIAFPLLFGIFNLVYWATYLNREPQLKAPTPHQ
# T2 sequence (P28472 26-473 L322C): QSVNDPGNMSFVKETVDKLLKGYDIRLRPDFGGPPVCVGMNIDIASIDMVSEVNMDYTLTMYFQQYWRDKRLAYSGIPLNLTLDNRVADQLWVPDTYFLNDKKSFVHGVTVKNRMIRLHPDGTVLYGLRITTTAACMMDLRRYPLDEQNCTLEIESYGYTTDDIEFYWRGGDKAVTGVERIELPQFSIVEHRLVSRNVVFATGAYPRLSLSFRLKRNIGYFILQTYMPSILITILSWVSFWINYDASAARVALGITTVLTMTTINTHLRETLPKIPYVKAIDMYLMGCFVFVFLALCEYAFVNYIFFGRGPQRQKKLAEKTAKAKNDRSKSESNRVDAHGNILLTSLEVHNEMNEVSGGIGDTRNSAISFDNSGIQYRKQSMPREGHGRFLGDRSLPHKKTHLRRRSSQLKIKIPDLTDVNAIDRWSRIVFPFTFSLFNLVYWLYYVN
# T2 sequence (P18507 40-475 partner): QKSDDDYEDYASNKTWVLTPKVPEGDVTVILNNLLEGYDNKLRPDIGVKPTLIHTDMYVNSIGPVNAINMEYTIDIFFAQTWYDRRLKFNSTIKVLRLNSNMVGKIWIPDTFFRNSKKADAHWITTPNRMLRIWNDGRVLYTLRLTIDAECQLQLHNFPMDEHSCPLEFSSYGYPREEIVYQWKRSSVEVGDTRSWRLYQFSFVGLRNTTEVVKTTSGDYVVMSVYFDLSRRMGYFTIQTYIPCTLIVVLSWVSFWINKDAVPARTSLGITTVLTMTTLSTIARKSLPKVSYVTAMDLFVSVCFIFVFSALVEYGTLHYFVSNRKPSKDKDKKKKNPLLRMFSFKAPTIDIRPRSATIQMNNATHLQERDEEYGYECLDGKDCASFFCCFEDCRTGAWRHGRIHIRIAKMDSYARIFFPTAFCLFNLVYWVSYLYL
# T4 sequence (P14867 28-456): as the sequence (P14867 28-456) above
# T4 sequence (P28472 26-473 F318C): as the sequence (P28472 26-473 L322C) above, with F293C, C297L counted along it
# T4 sequence (P18507 40-475 partner): as the sequence (P18507 40-475 partner) above
# α1β3T262Cγ2L GABAA receptors, sequence (P14867 28-456): as the sequence (P14867 28-456) above
# α1β3T262Cγ2L GABAA receptors, sequence (P28472 26-473 T287C): as the sequence (P28472 26-473 L322C) above, with T262C, C297L counted along it
# α1β3T262Cγ2L GABAA receptors, sequence (P18507 40-475 partner): as the sequence (P18507 40-475 partner) above
structure (smiles),measurement,setting,value
"O=S(=O)([O-])c1cc[c]([Hg][Cl])cc1.[Na+] [pCMBS, Para-chloromercuribenzenesulfonic acid sodium salt]",Maximal Effect of pCMBS Modification (range): ↑ lo/hi GABA response,[1],↑ lo/hi GABA response (3.5 to 5.5-fold)
same,Maximal Effect of pCMBS Modification (range): ↑ lo/hi GABA response,[2],↑ lo/hi GABA response (3.8 to 4.9-fold)
same,Maximal Effect of pCMBS Modification (range): ↑ lo/hi GABA response,[3],↑ lo/hi GABA response (5.5 to 7.2-fold)
same,Maximal Effect of pCMBS Modification (range): ↑ lo/hi GABA response,[4],↑ lo/hi GABA response (2.3 to 3.1-fold)
same,Maximal Effect of pCMBS Modification (range): ↑ lo/hi GABA response,[5],↑ lo/hi GABA response (5.8 to 7.8-fold)
same,Maximal Effect of pCMBS Modification (range): ↑ lo/hi GABA response,[6],↑ lo/hi GABA response (2.8 to 4.0-fold)
same,Maximal Effect of pCMBS Modification (range): ↑ lo/hi GABA response,[7],↑ lo/hi GABA response (2.6 to 4.3-fold)
same,Maximal Effect of pCMBS Modification (range): ↑ lo/hi GABA response,[8],↑ lo/hi GABA response (10 to 13-fold)
same,Maximal Effect of pCMBS Modification (range),[9],No effect
same,effect of pCMBS exposure on receptor function,[9]; pCMBS at 1 mM for 60 s,unaffected
same,Maximal Effect of pCMBS Modification (range): ↑ lo/hi GABA response,[10],↑ lo/hi GABA response (2.3 to 3.5-fold)
same,Maximal Effect of pCMBS Modification (range): Reduce max current,[11],Reduce max current (95–99%)
same,effect of pCMBS exposure on activation by GABA,[11]; low and high GABA,similarly reduced activation by both low and high GABA
same,Maximal Effect of pCMBS Modification (range),[12],No effect
"C=CCC1(c2cccc(C3(C(F)(F)F)N=N3)c2)C(=O)NC(=O)N(C)C1=O (stereo not drawn) [mTFD-MPAB, R-allyl-m-trifluoromethyl-mephobarbital]",effect on apparent rate of pCMBS modification,[13],unaffected
"NCCCC(=O)O [GABA, γ-Aminobutyric acid]",fraction of receptors activated by maximal GABA,[14],about 16%
same,GABA-activated currents,[15],No GABA-activated currents were detected
"CC(C)c1cccc(C(C)C)c1O [PRO, 2,6-diisopropylphenol]",effect on apparent rate of pCMBS modification,[16]; [22],unaffected
same,enhancement of gating of receptors activated with EC5 GABA,[17],similarly enhance
same,effect on apparent rate of pCMBS modification,[18],accelerated
"CCOC(=O)c1cncn1[C@H](C)c1ccccc1 [ETO, R-Etomidate]",effect on pCMBS modification rates,[19],inhibited modification
same,effect on apparent rate of pCMBS modification,[20],unaffected
same,effect on apparent rate of pCMBS modification,[16]; 50 μM ALX vs. 50 μM ETO,"inhibition by ALX, but not ETO"
same,effect on apparent rate of pCMBS modification,[16]; [22],unaffected
same,receptor sensitivity to anesthetic,[21],"insensitivity to ALX, but not to ETO"
same,enhancement of gating of receptors activated with EC5 GABA,[17],similarly enhance
same,effect on apparent rate of pCMBS modification,[18],accelerated
